In BindingDB's records for doi:10.1016/j.bmcl.2009.08.036 (Glaxosmithkline, 2009):

Target: T1, Oxysterols receptor LXR-beta (Homo sapiens, UniProt P55055)
T1 sequence (P55055 whole entry): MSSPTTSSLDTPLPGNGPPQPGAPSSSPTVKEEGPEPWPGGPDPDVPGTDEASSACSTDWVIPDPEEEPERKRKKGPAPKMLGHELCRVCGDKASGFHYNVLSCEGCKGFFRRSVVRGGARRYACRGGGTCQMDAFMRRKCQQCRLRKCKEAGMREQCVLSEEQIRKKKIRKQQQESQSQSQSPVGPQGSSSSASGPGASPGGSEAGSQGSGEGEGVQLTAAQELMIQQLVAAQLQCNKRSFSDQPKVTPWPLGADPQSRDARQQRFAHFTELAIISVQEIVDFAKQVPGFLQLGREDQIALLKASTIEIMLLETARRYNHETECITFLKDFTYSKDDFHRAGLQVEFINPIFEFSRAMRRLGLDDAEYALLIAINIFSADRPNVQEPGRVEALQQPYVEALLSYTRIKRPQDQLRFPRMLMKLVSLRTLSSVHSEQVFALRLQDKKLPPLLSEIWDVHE
Assay: Agonist activity at human LXRbeta assessed as association of SRC1 to LXRbeta ligand binding domain by FRET based cell-free ligand sensing assay
In short: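 Cell-free FRET ligand-sensing assay measuring ligand-dependent recruitment of a 24-amino-acid steroid receptor coactivator 1 (SRC1) fragment to the LXR ligand-binding domain. Percent efficacy is expressed against the maximal agonist response of the reference agonist. Values are means of at least two experiments, standard deviation ≤10%.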

Question: For `O=C(O)C1CCCc2c(OCCCN(Cc3cccc(C(F)(F)F)c3Cl)CC(c3ccccc3)c3ccccc3)cccc21` (racemic) [(+/-)-5-(3-((2-chloro-3-(trifluoromethyl)benzyl)(2,2-diphenylethyl)amino)propoxy)-1,2,3,4-tetrahydronaphthalene-1-carboxylic acid], which EC50 is on record?
Answer: 26 nM
